Measurements as given in ChEMBL document CHEMBL3352559, “Synthesis and pharmacological investigation of aralkyl diamine derivatives as potential triple reuptake inhibitors” (Eur J Med Chem, 2014).

How the values were obtained:
[1] = molecular target: T1, Sodium-dependent serotonin transporter (Homo sapiens, UniProt P31645); experiment: Inhibition of [3H]-serotonin uptake in human SERT expressed in HEK293 cells by scintillation counting; format: cell-based
Target sequence in this assay (P31645 whole entry): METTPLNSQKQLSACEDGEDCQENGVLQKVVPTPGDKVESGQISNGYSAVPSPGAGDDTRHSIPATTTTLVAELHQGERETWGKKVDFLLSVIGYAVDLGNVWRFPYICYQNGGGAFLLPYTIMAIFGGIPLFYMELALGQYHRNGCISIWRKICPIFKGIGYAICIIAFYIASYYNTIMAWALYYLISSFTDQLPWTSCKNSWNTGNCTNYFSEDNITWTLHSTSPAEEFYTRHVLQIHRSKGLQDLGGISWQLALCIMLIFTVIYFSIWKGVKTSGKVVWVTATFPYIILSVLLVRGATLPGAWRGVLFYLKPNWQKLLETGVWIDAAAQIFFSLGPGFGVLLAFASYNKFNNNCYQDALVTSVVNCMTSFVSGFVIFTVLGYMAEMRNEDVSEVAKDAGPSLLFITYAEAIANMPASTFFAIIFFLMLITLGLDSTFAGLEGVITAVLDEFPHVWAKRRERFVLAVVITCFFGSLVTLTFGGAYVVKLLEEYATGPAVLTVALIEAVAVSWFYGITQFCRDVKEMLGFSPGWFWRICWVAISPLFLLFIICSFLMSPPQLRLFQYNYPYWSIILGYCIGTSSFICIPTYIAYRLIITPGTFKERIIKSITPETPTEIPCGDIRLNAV

[2] = molecular target: T2, Sodium-dependent noradrenaline transporter (Homo sapiens, UniProt P23975); experiment: Inhibition of [3H]-NE uptake in human norepinephrine transporter expressed in HEK293 cells by scintillation counting; format: cell-based
T2 sequence (P23975 whole entry): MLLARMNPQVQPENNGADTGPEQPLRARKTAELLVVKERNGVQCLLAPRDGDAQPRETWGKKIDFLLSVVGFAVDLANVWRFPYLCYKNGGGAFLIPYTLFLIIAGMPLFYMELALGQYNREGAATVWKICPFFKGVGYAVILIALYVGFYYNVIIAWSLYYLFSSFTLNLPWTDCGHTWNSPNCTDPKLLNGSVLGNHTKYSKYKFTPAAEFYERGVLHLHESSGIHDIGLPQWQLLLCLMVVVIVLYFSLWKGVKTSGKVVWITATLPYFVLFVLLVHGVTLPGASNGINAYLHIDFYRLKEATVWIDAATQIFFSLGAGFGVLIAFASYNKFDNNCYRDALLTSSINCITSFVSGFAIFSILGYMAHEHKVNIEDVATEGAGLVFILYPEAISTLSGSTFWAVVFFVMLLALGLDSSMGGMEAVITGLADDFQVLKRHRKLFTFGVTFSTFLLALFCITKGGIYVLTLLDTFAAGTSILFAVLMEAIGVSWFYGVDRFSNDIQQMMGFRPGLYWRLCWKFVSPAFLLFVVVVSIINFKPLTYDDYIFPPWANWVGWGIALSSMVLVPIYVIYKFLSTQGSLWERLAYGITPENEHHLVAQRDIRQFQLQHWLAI

[3] = molecular target: T3, Sodium-dependent dopamine transporter (Homo sapiens, UniProt Q01959); experiment: Inhibition of [3H]-DA uptake in human dopamine transporter expressed in HEK293 cells by scintillation counting; format: cell-based
T3 sequence (Q01959 whole entry): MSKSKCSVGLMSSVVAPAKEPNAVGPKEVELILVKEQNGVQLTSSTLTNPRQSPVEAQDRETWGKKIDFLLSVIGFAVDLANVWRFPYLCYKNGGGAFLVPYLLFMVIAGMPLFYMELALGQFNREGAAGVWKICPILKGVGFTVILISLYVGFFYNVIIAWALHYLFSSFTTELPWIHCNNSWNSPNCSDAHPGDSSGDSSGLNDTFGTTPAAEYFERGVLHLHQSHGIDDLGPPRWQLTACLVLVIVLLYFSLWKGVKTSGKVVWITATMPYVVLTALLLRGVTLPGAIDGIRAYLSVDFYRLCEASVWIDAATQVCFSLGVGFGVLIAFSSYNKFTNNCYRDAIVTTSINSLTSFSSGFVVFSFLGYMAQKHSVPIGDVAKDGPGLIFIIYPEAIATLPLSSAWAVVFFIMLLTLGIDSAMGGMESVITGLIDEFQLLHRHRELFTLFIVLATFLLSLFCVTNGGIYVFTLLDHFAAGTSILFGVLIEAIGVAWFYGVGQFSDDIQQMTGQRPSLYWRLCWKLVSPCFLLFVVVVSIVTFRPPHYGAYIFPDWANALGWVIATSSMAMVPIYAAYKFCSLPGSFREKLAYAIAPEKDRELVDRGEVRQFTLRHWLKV

Rattus norvegicus [4] = experiment: Antidepressant activity in po dosed rat assessed as reduction in immobility time by forced swimming test; format: functional, organism-based
Outline: (§1)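 Male rats dosed orally at 5, 10 or 20 mg/kg alongside vehicle and venlafaxine 30 mg/kg PO groups. 1 h post-dose, each rat placed in a glass cylinder (40 cm × 18 cm) holding 15 cm of 25 ± 1 °C water. Immobility time recorded over a 6 min trial; significant main effects followed by post hoc Fisher's test.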

Rattus norvegicus [5] = experiment: Antidepressant activity in rat assessed as reduction in immobility time at 5 mg/kg, po by forced swimming test relative to control; format: functional; outline: as §1
Rattus norvegicus [6] = experiment: Antidepressant activity in rat assessed as reduction in immobility time at 10 mg/kg, po by forced swimming test relative to control; format: functional; outline: as §1
Rattus norvegicus [7] = experiment: Antidepressant activity in rat assessed as reduction in immobility time at 20 mg/kg, po by forced swimming test relative to control; format: functional; outline: as §1
Rattus norvegicus [8] = experiment: Toxicity in rat assessed as effect on locomotion at 20 mg/kg, po after 60 mins by spontaneous locomotor test; format: organism-based; set-up: dose 20 mg/kg, route oral; settings: in vivo, 1 h
Outline: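 Rats dosed orally at 20 mg/kg, with vehicle and venlafaxine 30 mg/kg PO as controls; 60 min later placed singly in novel 40×40×50 cm cages under dim light with sound attenuation; activity recorded automatically in 5 min bins over 30 min; mean ± SEM.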

[9] = molecular target: T1, Sodium-dependent serotonin transporter; experiment: Inhibition of [3H]-serotonin uptake in human SERT expressed in HEK293 cells at 10 uM by scintillation counting; format: cell-based
Target sequence in this assay (P31645 whole entry, looked up): as the sequence (P31645 whole entry) above

[10] = molecular target: T3, Sodium-dependent dopamine transporter; experiment: Inhibition of [3H]-DA uptake in human dopamine transporter expressed in CHO cells at 10 uM by scintillation counting
[11] = molecular target: T2, Sodium-dependent noradrenaline transporter; experiment: Inhibition of [3H]-NE uptake in human norepinephrine transporter expressed in HEK293 cells at 10 uM by scintillation counting; format: cell-based
Rattus norvegicus [12] = experiment: Toxicity in rat assessed as effect on locomotion at 30 mg/kg, po after 60 mins by spontaneous locomotor test; format: organism-based; set-up: dose 30 mg/kg, route oral; settings: in vivo, 1 h
Outline: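 Rats were dosed PO. 60 min later each was placed alone in an unfamiliar 40 cm × 40 cm × 50 cm plastic cage under dim light and sound attenuation. Spontaneous activity was monitored automatically at 5 min intervals for up to 30 min. Results are mean ± SEM versus vehicle.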

Rattus norvegicus [13] = experiment: Antidepressant activity in rat assessed as reduction in immobility time at 30 mg/kg, po by forced swimming test relative to control; format: functional
Outline: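 Male rats were dosed PO with vehicle or compound. After 1 h each rat was placed in a clear glass cylinder (40 cm tall × 18 cm diameter) holding water at 25 ± 1 °C, 15 cm deep. Immobility time was recorded over a 6 min trial and compared with vehicle. Significant main effects were followed by Fisher's post hoc test.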

IC50 [1]	IC50 [2]	inhibition [9]	inhibition [10]	inhibition [11]	Compound	further results
501 nM	206 nM				CN(C)CCC(c1ccc(Cl)c(Cl)c1)N1CCCC1 (centres undefined)	IC50 [3]: 357 nM; inhibition (Rattus norvegicus [4]): Dose-dependent effect; inhibition in vivo at 5 mg/kg (Rattus norvegicus [5]): 18%; inhibition in vivo at 10 mg/kg (Rattus norvegicus [6]): 25%; inhibition in vivo at 20 mg/kg (Rattus norvegicus [7]): 36%; Activity (Rattus norvegicus [8]): Non-toxic
338 nM	374 nM				COc1ccc2cc(C(CCN(C)C)N3CCCC3)ccc2c1Cl (centres undefined)	IC50 [3]: 8190 nM
	328 nM	86.1%	42%		CNCCC(c1ccc(F)cc1F)N1CCOCC1 (centres undefined)	
	635 nM	73.9%	83.9%		C1=C(Cc2ccccc2)CCN(CCC(c2csc3ccccc23)N2CCNCC2)C1 (centres undefined)	
		79.9%	79.5%	73.5%	COc1ccc2cc(C(CCN3CC=C(Cc4ccccc4)CC3)N3CCCC3)ccc2c1Cl (centres undefined)	
		65.4%		79.1%	C1=C(Cc2ccccc2)CCN(CCC(c2csc3ccccc23)N2CCOCC2)C1 (centres undefined)	IC50 [3]: 852 nM
		59.9%	68.1%	74%	Clc1ccc(C(CCN2CCCCC2)N2CCOCC2)cc1Cl (centres undefined)	
546 nM	634 nM				CN(C)CCC(c1ccc(Cl)c(Cl)c1)N1CCCCC1 (centres undefined)	IC50 [3]: 602 nM
		73.8%	54.4%	4.9%	Clc1ccc(C(CCN2CCOCC2)N2CCOCC2)cc1Cl (centres undefined)	
		70.2%	46.6%	68.9%	CN(C)CCC(c1ccc(F)cc1)N1CCCC1 (centres undefined)	
399 nM	428 nM		80.1%		CN(C)CCC(c1ccc(Cl)c(Cl)c1)N1CCNCC1 (centres undefined)	
905 nM			77.4%	52.7%	C1=C(Cc2ccccc2)CCN(CCC(c2csc3ccccc23)N2CCCCC2)C1 (centres undefined)	
		25.9%	22.9%	29.3%	COc1ccc(C(CCN(C)C)N2CCOCC2)cc1 (centres undefined)	
		55.6%	50.7%	19.4%	CN(C)CCC(c1ccc(F)cc1F)N1CCOCC1 (centres undefined)	
		50.7%	6.4%	74.2%	CN(C)CCC(c1ccc(F)cc1)N1CCOCC1 (centres undefined)	
		30.3%	41.9%	37.8%	CN(CCC(c1cc2ccccc2s1)N1CCOCC1)Cc1ccccc1 (centres undefined)	
621 nM	157 nM				C1=C(Cc2ccccc2)CCN(CCC(c2csc3ccccc23)N2CCCC2)C1 (centres undefined)	IC50 [3]: 325 nM

IC50 [1]	IC50 [2]	inhibition [9]	inhibition [10]	inhibition [11]	Compound	further results
		39.2%	25.8%	40.4%	Cc1ccc(C(CCN(C)C)N2CCOCC2)cc1 (centres undefined)	
449 nM	1460 nM		66.8%		CN(C)CCC(c1cc2ccccc2s1)N1CCOCC1 (centres undefined)	
		58.5%	35.7%	52.5%	CN(C)CCC(c1ccc(Cl)cc1)N1CCOCC1 (centres undefined)	
		34.9%	36.6%	19%	CCOC(=O)C1CCCN(C(CCN2CCOCC2)c2ccc(Cl)c(Cl)c2)C1 (centres undefined)	
	136 nM	76.5%			CCN(CC)CCC(c1ccc(Cl)c(Cl)c1)N1CCCC1 (centres undefined)	IC50 [3]: 363 nM
					COc1ccc(C(CN(C)C)C2(O)CCCCC2)cc1 (centres undefined) [VENLAFAXINE]	Activity (Rattus norvegicus [12]): Toxic; inhibition in vivo at 30 mg/kg (Rattus norvegicus [13]): 14%
1190 nM	2540 nM		56.8%		CN(C)CCC(c1csc2ccccc12)N1CCOCC1 (centres undefined)	
401 nM	495 nM				CN(C)CCC(c1cc2ccccc2s1)N1CCCC1 (centres undefined)	IC50 [3]: 863 nM
		57.6%	37.1%	77.4%	CN(C)CCC(c1ccc(C(F)(F)F)cc1)N1CCCC1 (centres undefined)	
		46.2%	8.5%	83.2%	CN(C)CCC(c1ccc(C(F)(F)F)cc1)N1CCOCC1 (centres undefined)	
425 nM	250 nM				CN(C)CCC(c1csc2ccccc12)N1CCCC1 (centres undefined)	IC50 [3]: 986 nM
	426 nM	79.1%			Clc1ccc(C(CCN2CC=C(Cc3ccccc3)CC2)N2CCCC2)cc1Cl (centres undefined)	IC50 [3]: 291 nM
		35.6%	3.4%	50.6%	CN(CCC(c1ccc(Cl)c(Cl)c1)N1CCOCC1)Cc1ccccc1 (centres undefined)	
		24.1%	46.2%	5.3%	CN(CCC(c1ccc(F)cc1F)N1CCOCC1)Cc1ccccc1 (centres undefined)	
		62.7%	40.1%	87.6%	CN(C)CCC(c1ccc(F)cc1)N1CCCCC1 (centres undefined)	
		47.3%	2.5%	49.5%	COc1ccc2cc(C(CCN(C)Cc3ccccc3)N3CCOCC3)ccc2c1Cl (centres undefined)	
		30.5%	54.3%	35.3%	CC1CCCN(C(CCN2CCOCC2)c2ccc(Cl)c(Cl)c2)C1 (centres undefined)	

Compound	IC50 [1]	IC50 [2]	inhibition [9]	inhibition [10]	inhibition [11]	further results
Clc1ccc(C(CCN2CCOCC2)N2CCCC2)cc1Cl (centres undefined)	389 nM	68.9 nM				IC50 [3]: 238 nM; inhibition (Rattus norvegicus [4]): Dose-dependent effect; inhibition in vivo at 5 mg/kg (Rattus norvegicus [5]): 12%; inhibition in vivo at 10 mg/kg (Rattus norvegicus [6]): 17%; inhibition in vivo at 20 mg/kg (Rattus norvegicus [7]): 34%; Activity (Rattus norvegicus [8]): Non-toxic
